Like-named read-outs stand apart in the source and are kept apart here.

In experiment [1] the test system is 2008 ovarian cancer cells. The experiment can be described thus: MTT cytotoxicity, 72 h. In kind it is cell-based, human. As to conditions: read-out: IC50 (μM)±SD 2008, MTT test. In outline: (§1)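 The 2008 and H157 cells were kept in RPMI-1640, and A375 cells in DMEM, each with 10% FCS, antibiotics and 2 mM glutamine, at 37 °C, 5% CO2. Cells (3–8×10^3/well) were exposed 72 h in triplicate, with DMSO at 0.5% final. MTT was added for 5 h, followed by SDS/0.01 M HCl overnight, then A570 relative to untreated wells. IC50 came from a 4-PL fit, means of ≥4 independent experiments.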

In experiment [2] the test system is H157 lung carcinoma cells. The experiment can be described thus: MTT cytotoxicity, 72 h. In kind it is cell-based, human. Conditions: read-out: IC50 (μM)±SD H157, MTT test. The gist of the method: as §1
In experiment [3] the test system is H157 cells. The experiment can be described thus: Apoptosis induction. The format is cell-based, human. Conditions: 48 h, IC50 doses.
Experiment [4] has as its system HCT‐15 colon cancer cells. Put plainly: MTT cytotoxicity, 72 h. The format is cell-based, human. Conditions: read-out: IC50 (μM)±SD HCT‐15, MTT test.
For experiment [5], the system named is PSN‐1 pancreatic cancer cells. The experiment can be described thus: MTT cytotoxicity, 72 h. In kind it is cell-based, human. Conditions: read-out: IC50 (μM)±SD PSN‐1, MTT test.
Experiment [6] deals with MCF‐7 breast cancer cells. The experiment can be described thus: MTT cytotoxicity, 72 h. As to conditions: read-out: IC50 (μM)±SD MCF‐7, MTT test. In kind it is cell-based, human.
For experiment [7], the system named is A431 cervical carcinoma cells. Put plainly: MTT cytotoxicity, 72 h. In kind it is cell-based, human. Conditions: read-out: IC50 (μM)±SD A431, MTT test.
Experiment [8] deals with H157 cells. The experiment can be described thus: Transmission electron microscopy. As to conditions: 24 h, IC50 concentrations. In kind it is cell-based, human. The gist of the method: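 About 10^6 H157 cells were treated 24 h after seeding and incubated a further 24 h; untreated and auranofin-treated cells served as references. Cells were fixed in 1.5% glutaraldehyde in 0.2 M sodium cacodylate pH 7.4, post-fixed in 1% OsO4 and embedded in epoxy. Sections were 1 μm (toluidine blue) or 90 nm (uranyl acetate/lead citrate), imaged at 75 kV.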

Experiment [9] has as its system A375 melanoma cells. Put plainly: MTT cytotoxicity, 72 h. As to conditions: read-out: IC50 (μM)±SD A375, MTT test. In kind it is cell-based, human. In outline:
as §1

Experiment [10] deals with A2780 ovarian cancer cell spheroids. Put plainly: 3D spheroid cytotoxicity, acid phosphatase. As to conditions: read-out: IC50 (μM)±SD A2780 spheroids; 3D spheroids, 72 h, APH assay. The format is cell-based, human. In outline:
(§2)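 H157 or A2780 cells were seeded at 2.5×10^3 cells/well in round-bottom non-treated plates. The medium was phenol red-free RPMI-1640 with 10% FCS plus 20% methyl cellulose stock solution. Spheroids were exposed 72 h to increasing concentrations, with the compound added from DMSO to a final 0.5%. Viability was read by a modified acid phosphatase assay, and IC50 was fitted by a 4-parameter logistic model.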

In experiment [11] the test system is H157 lung cancer cell spheroids. The experiment can be described thus: 3D spheroid cytotoxicity, acid phosphatase. In kind it is cell-based, human. Conditions: read-out: IC50 (μM)±SD H157 spheroids; 3D spheroids, 72 h, APH assay. The gist of the method:
as §2

Experiment [12] concerns A2780 ovarian adenocarcinoma cells. Put plainly: MTT cross-resistance, sensitive ovarian cells. In kind it is cell-based. As to conditions: Homo sapiens, A2780, 72 h, read-out: IC50 (μM)±SD A2780. The gist of the method: (§3)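 A2780 and A2780 ADR cells were grown in RPMI-1640 with 10% FCS, antibiotics and 2 mM glutamine at 37 °C, 5% CO2. Cells (3–8×10^3/well) were given compound after 24 h and exposed 72 h in triplicate, with DMSO at 0.5% final. MTT was added for 5 h, followed by SDS/0.01 M HCl overnight, then A570 as % of untreated control. IC50 came from a 4-PL fit over ≥4 experiments; RF = IC50 A2780 ADR/IC50 A2780.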

Experiment [13] concerns LoVo MDR colon cancer cells. The experiment can be described thus: MTT cross-resistance, multi-drug resistant cells. In kind it is cell-based, human. In outline:
(§4)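 LoVo, LoVo MDR and LoVo-OXP cells were grown in F-12 HAM'S with 10% FCS, antibiotics and 2 mM glutamine at 37 °C, 5% CO2. LoVo-OXP had been selected over 17 months in increasing oxaliplatin. Cells (3–8×10^3/well) were exposed 72 h in triplicate, with DMSO at 0.5% final. MTT was added for 5 h, followed by SDS/0.01 M HCl overnight, then A570. IC50 came from a 4-PL fit over ≥4 experiments; RF = IC50 resistant/IC50 LoVo.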

Experiment [14] has as its system A2780 ADR ovarian cancer cells. Put plainly: MTT cross-resistance, multi-drug resistant ovarian cells. In kind it is cell-based, human. In outline: as §3
The subject of experiment [15] is LoVo colon cancer cells. Put plainly: MTT cross-resistance, sensitive colon cells. In kind it is cell-based, human. Conditions: 72 h, read-out: IC50 (μM)±SD LoVo. The gist of the method: as §4
The test system of experiment [16] is LoVo‐OXP colon cancer cells. Put plainly: MTT cross-resistance, oxaliplatin-resistant cells. In kind it is cell-based, human. In outline:
as §4

Experiment [17] has as its system LoVo‐OXP colon cancer cells. As to conditions: as previously reported; cited from earlier work.
Where [18] appears, read: RF=IC50 resistant cells/IC50 sensitive cells.

`CC(=O)OC[C@H]1O[C@@H]([S-])[C@H](OC(C)=O)[C@@H](OC(C)=O)[C@@H]1OC(C)=O.CCP(CC)CC.[Au+]` [Auranofin, 2,3,4,6‐tetra‐o‐acetyl‐ L‐thio‐β‐D‐glyco‐pyranosato ‐S‐(triethyl‐phosphine) gold(I)]: the IC50 in [1] turned out to be 1 ± 0.2 µM; in experiment [2] it was 1.6 ± 0.3 µM; in [4], 0.1 ± 0.02 µM; in [5] it was 1 ± 0.4 µM; in experiment [6] it was 0.9 ± 0.3 µM; in experiment [7], 2 ± 0.8 µM. Besides, in experiment [9], the half-maximal inhibitory concentration (IC50) was 2.3 ± 1 µM. In addition, the “apoptosis, cellular morphological changes (Hoechst 33258)” value in experiment [3] is “brightly stained nuclei and morphological features typical of cells undergoing apoptosis”. Further, the “mitochondrial morphology (TEM)” value in experiment [8] was “dramatic swelling of the mitochondria”.

Consider `N.N.[Cl][Pt][Cl]` [Cisplatin], for which the IC50 in [1] came to 2.2 ± 1.3 µM; in experiment [10], 74.2 ± 8.9 µM; in [2], 5.9 ± 1.1 µM; in experiment [4], 11.3 ± 1.5 µM; in experiment [5], 12.1 ± 2.9 µM; in experiment [6] it was 8.8 ± 1 µM. The 50% inhibitory concentration (IC50) in experiment [7] was determined as 1.4 ± 0.3 µM; in experiment [11], 52.5 ± 1.3 µM; in experiment [9], 3.1 ± 0.4 µM.

For the molecule `COc1cccc2c1C(=O)c1c(O)c3c(c(O)c1C2=O)C[C@@](O)(C(=O)CO)C[C@@H]3O[C@H]1C[C@H](N)[C@H](O)[C@H](C)O1` [Doxorubicin], the 50% inhibitory concentration (IC50) turned out to be 0.01 ± 0.001 µM in experiment [12]; 19.2 ± 2.3 µM in experiment [13] (Homo sapiens, LoVo, 72 h, read-out: IC50 (μM)±SD LoVo MDR); 0.16 ± 0.03 µM in [14] (Homo sapiens, A2780 ADR, 72 h, read-out: IC50 (μM)±SD A2780 ADR); 1.1 ± 0.2 µM in [15] (Homo sapiens, LoVo). Moreover, in experiment [13] (setting [18]), the “RF (LoVo MDR/LoVo)” value is reported as 17.5 –. For the same molecule, in experiment [14] (setting [18]), the “RF (A2780 ADR/A2780)” value is given as 16.0 –.

Regarding `O=C(O)C(=O)O.[NH-][C@@H]1CCCC[C@H]1[NH-].[Pt+2]` [oxaliplatin], the “RF (LoVo‐OXP/LoVo)” value in [16] (setting [18]) was “ND 13.0”. In addition, the half-maximal inhibitory concentration (IC50) in [16] (read-out: IC50 (μM)±SD LoVo‐OXP, 72 h, MTT test) came out at 14.3 µM; in experiment [15] (MTT test) it was 1.1 ± 0.6 µM. Further, the “resistance of LoVo OXP cells vs parental cells” value in experiment [17] is on record as “about 13 fold”.

The values are drawn from paper PMC10092581 (Chemistry (Weinheim an Der Bergstrasse, Germany), 2022).
